Assay results collected from several papers.
Each line is one published result; the experiments were not run side by side.
USP8: Ubiquitin carboxyl-terminal hydrolase 8 (USP8, Homo sapiens, UniProt P40818)
TACR2: Substance-K receptor (TACR2, Homo sapiens, UniProt P21452)
Dipeptidyl peptidase 8: Dipeptidyl peptidase 8 (Homo sapiens, UniProt Q6V1X1)

Structure (SMILES) | target | observed | mode | technique | tested at | inhibition
Cn1cc(-c2cc(F)cc(N3CCn4c(cc5c4CCCC5)C3=O)c2CO)cc(Nc2ccc(N3CCN(C4COC4)CC3)cn2)c1=O | Protein kinase C alpha type (PRKCA, Homo sapiens, UniProt P17252) | enzyme activity | inhibitor | – | 0.1 µM | -11%
CCOC(=O)c1ccc(OC(=O)CCCCCNC(=N)N)cc1 | USP8 | enzyme activity | inhibitor | – | 10 µM | 0%
C[C@H](C(=O)N[C@H]1COc2ccccc2[C@@H]1S(C)(=O)=O)c1ccc(F)cc1 | TACR2 | cell-free assay | – | – | 10 µM | -21%
N=C(N)c1ccc2cc(OC(=O)c3ccc(N=C(N)N)cc3)ccc2c1 | Dipeptidyl peptidase 8 | enzyme activity | inhibitor | – | 10 µM | 8%
O=c1ccc2cc3ccoc3cc2o1 | Histone deacetylase 8 (HDAC8, Homo sapiens, UniProt Q9BY41) | enzyme activity | inhibitor | – | 10 µM | 30.7%
COCc1c(-c2cc3cc(C)cc(OC)c3s2)c2c(N)ncnn2c1CN1CCNC(=O)C1 | Nitric oxide synthase 1 (Nos1, Rattus norvegicus, UniProt P29476) | enzyme activity | inhibitor | – | 10 µM | -8%
CN(C)C(=O)COC(=O)Cc1ccc(OC(=O)c2ccc(NC(=N)N)cc2)cc1 | USP8 | enzyme activity | inhibitor | – | 10 µM | 0%
C#Cc1n[nH]c2c(-c3cn([C@@H](C)c4ccccc4)c(=O)[nH]c3=O)cc(F)cc12 | Tyrosine-protein kinase Yes (YES1, Homo sapiens, UniProt P07947) | enzyme activity | inhibitor | – | 0.1 µM | -3.5%
O=C(Nc1cccnn1)N1CCN([C@@H]2CCOc3cc(C(F)(F)F)ccc32)CC1 | Somatostatin receptor type 4 (SSTR4, Homo sapiens, UniProt P31391) | ligand displacement | – | – | 20 µM | 29%
COc1cc(Nc2ncc(F)c(Nc3ccc4c(n3)NC(=O)C(C)(C)O4)n2)cc(OC)c1OC | Ephrin type-A receptor 6 (EPHA6, Homo sapiens, UniProt Q9UF33) | binding | – | competition with immobilised ligand | 10 µM | 82%
O=C(CCCCCCC(=O)Nc1ccccc1)NO | Histone deacetylase 1 (HDAC1, Homo sapiens, UniProt Q13547) | enzyme activity | inhibitor | – | 0.1 µM | 66.3%
c1ccc(C(NCCNC(c2ccccc2)c2ccccc2)c2ccccc2)cc1 | TACR2 | cell-free assay | – | – | 10 µM | 40%
C#Cc1n[nH]c2c(-c3cn(C(C)c4ccccn4)c(=O)[nH]c3=O)cc(F)cc12 (stereo not shown) | Glycogen synthase kinase-3 alpha (GSK3A, Homo sapiens, UniProt P49840) | enzyme activity | inhibitor | – | 1 µM | 4.6%
N#Cc1ccc(NCCNCC(=O)N2N=CCC2C#N)nc1 (stereo not shown) | Dipeptidyl peptidase 8 | enzyme activity | inhibitor | – | 1 µM | 0%
Cn1cc(-c2cccc(N3CCc4c(sc5c4CC(C)(C)C5)C3=O)c2CO)cc(Nc2ccncn2)c1=O | Testis-specific serine/threonine-protein kinase 2 (TSSK2, Homo sapiens, UniProt Q96PF2) | enzyme activity | inhibitor | – | 1 µM | 2%
CCN(CC)CCCC[C@H](NC(=O)[C@H](CC(C)C)NC(=O)[C@H](C)NC(=O)[C@H](Cc1ccccc1)NC(=O)c1ccc(C(C)(C)C)cc1)C(=O)N[C@@H](CO)C(=O)OC | TACR2 | ligand displacement | – | radioligand | 10 µM | 75%
